Activity calls are given as the source filed them. The rule behind the calls is not given here.
Legend:
[1] = target: T1, Type-2 angiotensin II receptor (Homo sapiens) (UniProt P50052); experiment: Antagonist activity at AT2 angiotensin receptor expressed in SKNSH cells assessed as blockade of angiotensin 2-induced increase in antibody recognition at 100 nM by ELISA; format: functional, cell-based; design: scale not given: the % may be the effect or the level left
T1 sequence (whole entry): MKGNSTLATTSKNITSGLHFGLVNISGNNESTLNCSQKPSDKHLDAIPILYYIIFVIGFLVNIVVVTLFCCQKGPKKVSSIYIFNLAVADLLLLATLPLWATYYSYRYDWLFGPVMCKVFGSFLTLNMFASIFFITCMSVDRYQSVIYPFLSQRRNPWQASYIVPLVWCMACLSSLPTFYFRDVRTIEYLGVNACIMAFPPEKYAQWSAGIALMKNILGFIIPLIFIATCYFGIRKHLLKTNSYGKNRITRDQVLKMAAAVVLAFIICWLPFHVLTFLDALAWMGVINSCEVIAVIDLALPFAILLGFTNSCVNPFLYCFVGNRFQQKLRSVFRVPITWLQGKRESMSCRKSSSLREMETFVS

[2] = target: Delta-type opioid receptor (Homo sapiens) (UniProt P41143); experiment: Antagonist activity at delta opioid receptor expressed in HEK293 cells assessed as blockade of deltorphin 2-mediated decrease in secreted alkaline phosphatase activity at 1 uM after 6 hrs relative to control; format: functional, cell-based
How it was run: (§1)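 HEK-293 cells transiently co-transfected with pCRE-SeAP and a Flag-tagged receptor, 30,000 cells/well on poly-L-lysine. They were serum-starved 16–18 h, then exposed 6 h in serum-free medium to 10 μM forskolin (omitted for β2) plus the receptor agonist (100 nM), with or without peptide (1 μM). Heat-treated supernatant SeAP was read by CSPD chemiluminescence. Mean ± SEM, n = 6.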

[3] = target: T2, Type-1 angiotensin II receptor (Homo sapiens) (UniProt P30556); experiment: Antagonist activity at AT1 angiotensin receptor expressed in HEK293 cells assessed as blockade of secreted alkaline phosphatase activity at 1 uM after 6 hrs relative to control; format: functional, cell-based; how it was run: as §1
T2 sequence (whole entry): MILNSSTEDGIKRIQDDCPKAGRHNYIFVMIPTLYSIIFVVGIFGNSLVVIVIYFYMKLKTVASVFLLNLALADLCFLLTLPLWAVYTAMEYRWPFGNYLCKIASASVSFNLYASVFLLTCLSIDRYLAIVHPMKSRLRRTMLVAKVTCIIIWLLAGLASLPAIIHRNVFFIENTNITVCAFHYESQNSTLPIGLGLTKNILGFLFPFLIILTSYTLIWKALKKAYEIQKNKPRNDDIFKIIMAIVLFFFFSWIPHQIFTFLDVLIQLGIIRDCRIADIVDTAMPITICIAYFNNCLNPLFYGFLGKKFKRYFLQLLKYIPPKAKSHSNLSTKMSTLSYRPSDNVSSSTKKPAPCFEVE

Cannabinoid receptor 1 = Cannabinoid receptor 1 (Rattus norvegicus, UniProt P20272); experiment: Displacement of [3H]SR141716 from Long-Evans rat striatal membrane CB1 receptor
Mus musculus = experiment: Effect on motor coordination in C57BL/6 mouse at […], ip after 1 hrs; format: functional, organism-based
[4] = target: Delta-type opioid receptor (Homo sapiens) (UniProt P41143); experiment: Antagonist activity at delta opioid receptor expressed in SKNSH cells at 100 nM by ELISA relative to control; format: functional, cell-based; design: scale not given: the % may be the effect or the level left
[5] = target: Cannabinoid receptor 1 (Homo sapiens) (UniProt P21554); experiment: Antagonist activity at CB1 receptor expressed in Neuro 2A cells assessed as blockade of Hu210-mediated decrease in secreted alkaline phosphatase activity at 1 uM; format: functional, cell-based
How it was run: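 Neuro 2A cells co-expressing pCRE-SeAP and CB1 were serum-starved 16–18 h, then given 10 μM forskolin plus 100 nM Hu-210, with or without 1 μM peptide, for 6 h without serum. Secreted alkaline phosphatase in heat-treated supernatant was measured by CSPD luminescence. Mean ± SEM of sextuplicates, n = 2.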

[6] = target: T3, Alpha-2A adrenergic receptor (Homo sapiens) (UniProt P08913); experiment: Antagonist activity at alpha2A adrenergic receptor expressed in SKNSH cells at 100 nM by ELISA relative to control; format: functional, cell-based; design: scale not given: the % may be the effect or the level left
T3 sequence (whole entry): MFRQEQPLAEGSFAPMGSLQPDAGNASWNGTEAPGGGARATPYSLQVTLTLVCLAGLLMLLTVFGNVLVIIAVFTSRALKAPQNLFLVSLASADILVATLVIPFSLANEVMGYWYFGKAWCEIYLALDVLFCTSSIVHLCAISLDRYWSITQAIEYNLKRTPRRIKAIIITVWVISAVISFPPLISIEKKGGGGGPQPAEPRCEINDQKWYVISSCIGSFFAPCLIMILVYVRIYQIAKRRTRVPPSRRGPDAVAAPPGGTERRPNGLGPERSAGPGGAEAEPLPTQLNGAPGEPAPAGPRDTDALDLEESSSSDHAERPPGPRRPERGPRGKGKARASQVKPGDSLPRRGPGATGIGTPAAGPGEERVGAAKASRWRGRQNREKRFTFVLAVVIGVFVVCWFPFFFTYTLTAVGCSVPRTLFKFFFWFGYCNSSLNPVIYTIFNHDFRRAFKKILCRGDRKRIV

[7] = target: T3, Alpha-2A adrenergic receptor (Homo sapiens); experiment: Antagonist activity at alpha2A adrenergic receptor expressed in HEK293 cells assessed as blockade of clonidine-mediated decrease in secreted alkaline phosphatase activity at 1 uM after 6 hrs relative to control; format: functional, cell-based; how it was run: as §1
[8] = target: Mu-type opioid receptor (Homo sapiens) (UniProt P35372); experiment: Antagonist activity at mu opioid receptor expressed in SKNSH cells assessed as blockade of DAMGO-induced increase in antibody recognition at 100 nM by ELISA relative to control; format: functional, cell-based; design: scale not given: the % may be the effect or the level left
Chain of Mu-type opioid receptor (Homo sapiens) (P35372 whole entry): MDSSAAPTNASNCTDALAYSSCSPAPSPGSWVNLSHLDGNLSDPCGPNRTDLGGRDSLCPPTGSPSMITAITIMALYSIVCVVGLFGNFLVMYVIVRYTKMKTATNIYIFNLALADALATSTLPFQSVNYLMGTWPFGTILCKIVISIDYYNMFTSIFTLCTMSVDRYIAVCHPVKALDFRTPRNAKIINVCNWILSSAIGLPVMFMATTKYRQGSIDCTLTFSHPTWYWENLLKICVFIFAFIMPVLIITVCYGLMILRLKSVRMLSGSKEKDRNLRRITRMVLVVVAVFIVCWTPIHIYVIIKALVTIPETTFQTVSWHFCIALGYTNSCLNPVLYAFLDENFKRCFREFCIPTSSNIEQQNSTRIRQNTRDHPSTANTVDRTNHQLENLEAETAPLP

Chain of Delta-type opioid receptor (Homo sapiens) (P41143 whole entry): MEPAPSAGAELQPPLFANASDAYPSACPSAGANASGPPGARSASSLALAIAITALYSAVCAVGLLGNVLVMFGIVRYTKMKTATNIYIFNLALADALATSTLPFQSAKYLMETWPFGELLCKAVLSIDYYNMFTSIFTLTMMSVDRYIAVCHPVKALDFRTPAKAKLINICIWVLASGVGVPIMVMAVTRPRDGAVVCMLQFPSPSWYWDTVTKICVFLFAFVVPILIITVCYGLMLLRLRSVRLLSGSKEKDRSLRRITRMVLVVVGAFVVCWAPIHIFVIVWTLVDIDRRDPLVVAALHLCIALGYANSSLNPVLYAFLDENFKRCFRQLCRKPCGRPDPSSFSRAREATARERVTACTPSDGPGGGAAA
Chain of Cannabinoid receptor 1 (P20272 whole entry): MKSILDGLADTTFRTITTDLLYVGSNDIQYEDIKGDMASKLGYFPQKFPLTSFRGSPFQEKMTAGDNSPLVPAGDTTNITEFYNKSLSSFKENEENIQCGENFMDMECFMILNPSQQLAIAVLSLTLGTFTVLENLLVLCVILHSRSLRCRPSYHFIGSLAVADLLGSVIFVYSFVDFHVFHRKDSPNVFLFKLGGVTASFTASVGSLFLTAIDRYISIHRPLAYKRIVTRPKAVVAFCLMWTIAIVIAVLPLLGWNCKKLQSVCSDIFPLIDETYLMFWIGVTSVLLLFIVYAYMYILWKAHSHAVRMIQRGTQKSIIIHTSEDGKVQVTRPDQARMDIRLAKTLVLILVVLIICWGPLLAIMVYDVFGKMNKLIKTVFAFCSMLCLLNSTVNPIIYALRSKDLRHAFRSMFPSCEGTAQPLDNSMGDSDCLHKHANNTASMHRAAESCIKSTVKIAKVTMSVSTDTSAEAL
Chain of Cannabinoid receptor 1 (Homo sapiens) (P21554 whole entry): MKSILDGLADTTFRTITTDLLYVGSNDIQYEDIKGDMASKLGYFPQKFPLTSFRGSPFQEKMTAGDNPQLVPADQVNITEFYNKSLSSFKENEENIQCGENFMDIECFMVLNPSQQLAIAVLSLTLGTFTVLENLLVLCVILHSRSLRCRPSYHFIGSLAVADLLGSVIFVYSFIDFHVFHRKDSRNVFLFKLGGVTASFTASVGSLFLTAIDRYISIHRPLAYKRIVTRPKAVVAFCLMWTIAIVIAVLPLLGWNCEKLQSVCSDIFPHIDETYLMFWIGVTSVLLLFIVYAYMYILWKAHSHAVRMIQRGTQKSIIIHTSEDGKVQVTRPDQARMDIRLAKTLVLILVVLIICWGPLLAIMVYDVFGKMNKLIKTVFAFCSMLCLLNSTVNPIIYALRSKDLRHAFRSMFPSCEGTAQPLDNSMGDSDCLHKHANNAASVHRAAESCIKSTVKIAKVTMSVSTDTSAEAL

For `CC(C)C[C@H](NC(=O)[C@H](Cc1ccccc1)NC(=O)[C@H](CCCCN)NC(=O)[C@H](Cc1ccccc1)NC(=O)[C@H](CC(N)=O)NC(=O)[C@@H](NC(=O)[C@@H]1CCCN1)C(C)C)C(=O)N[C@@H](CO)C(=O)N[C@@H](Cc1cnc[nH]1)C(=O)O` [HEMOPRESSIN], the Activity [1] was 137%, the Activity [2] was 0.59 and the Activity [3] was 0.98. The EC50 (Cannabinoid receptor 1) was 0.35 nM, the Activity (Mus musculus) was “inactive” and the Activity [4] was 101%. For the same compound, the Activity [5] was “Active”, the Activity [6] was 103% and the Activity [7] was 0.53. The Activity [8] was 141%.
